Active and inactive are the calls of the source. No cut-off for these calls is given here.
Assays:
Assay type in all cases: functional, cell-based
[1] = system: J774.2; test: Antiproliferative activity against LPS-stimulated mouse J774.2 cells assessed as reduction in cell viability at 1 to 5 ug/mL incubated for 1 day by trypan blue staining analysis; conditions: dose 1-5 µg/ml
How it was run: (§1)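 J774.2 macrophages in RPMI 1640 with 10 % FBS, antibiotics and sodium pyruvate, 37 °C, 5 % CO₂. Cells were exposed for 1 day to molecules at 1, 2 and 5 µg/mL with or without LPS, with SA at 5 µg/mL as control. Supernatants were removed, cells washed in PBS, then counted with trypan blue to give viability. N = 3.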

[2] = system: J774.2; test: Antiproliferative activity against LPS-stimulated mouse J774.2 cells assessed as reduction in cell viability at 1 to 5 ug/mL incubated for 1 day in presence of LPS by trypan blue staining analysis; conditions: dose 1-5 µg/ml; how it was run: as §1
[3] = system: J774.2; test: Antiinflammatory activity in mouse J774.2 cells assessed as reduction in TNF-alpha level at 1 to 5 ug/mL […] by ELISA analysis; conditions: dose 1-5 µg/ml
How it was run: (§2)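 J774.2 macrophages were cultured in RPMI 1640 with 10 % FBS, antibiotics and sodium pyruvate at 37 °C, 5 % CO₂. Cells received molecules at 1, 2 and 5 µg/mL for 1 day without LPS. Supernatant TNF-α or IL6 was quantified by sandwich ELISA with TMB read-out at 450 nm. N = 3.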

[4] = system: J774.2; test: Antiinflammatory activity in LPS-stimulated mouse J774.2 cells assessed as reduction IL-6 production at 5 ug/mL […] by ELISA analysis; conditions: dose 5.0 µg/ml
How it was run: (§3)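 J774.2 macrophages in RPMI 1640 with 10 % FBS, 1 % penicillin/streptomycin and sodium pyruvate, 24-well plates, 37 °C, 5 % CO₂. Cells were stimulated for 1 day with test molecules at 1, 2 and 5 µg/mL plus LPS. SA at 5 µg/mL served as control. Supernatant TNF-α or IL6 was read by sandwich ELISA: biotin-antibody, streptavidin-HRP, TMB, absorbance at 450 nm. N = 3.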

[5] = system: J774.2; test: Antiinflammatory activity in mouse J774.2 cells assessed as reduction in IL-6 production at 1 to 5 ug/mL […] by ELISA analysis; conditions: dose 1-5 µg/ml; how it was run: as §2
[6] = system: J774.2; test: Antiinflammatory activity in LPS-stimulated mouse J774.2 cells assessed as reduction in IL-6 production at 1 to 5 ug/ml […] by ELISA analysis; conditions: dose 1-5 µg/ml; how it was run: as §3
[7] = system: J774.2; test: Antiinflammatory activity in LPS-stimulated mouse J774.2 cells assessed as reduction in TNF-alpha level at 5 ug/mL incubated for 12 hrs by ELISA analysis; conditions: dose 5.0 µg/ml, time 24.0 hrs, in the assay text read “24 hrs” for “12 hrs”; how it was run: as §3
[8] = system: J774.2; test: Antiinflammatory activity in LPS-stimulated mouse J774.2 cells assessed as reduction in IL-6 production at 2 to 5 ug/ml […] by ELISA analysis; conditions: dose 2-5 µg/ml; how it was run: as §3
[9] = system: J774.2; test: Antiinflammatory activity in LPS-stimulated mouse J774.2 cells assessed as reduction IL-6 production at 2 to 5 ug/mL incubated for […] by ELISA analysis; conditions: dose 2-5 µg/ml; how it was run: as §3
[10] = system: J774.2; test: Antiinflammatory activity in LPS-stimulated mouse J774.2 cells assessed as reduction in IL-6 production at 1 ug/ml incubated for […] by ELISA analysis; conditions: dose 1.0 µg/ml; how it was run: as §3
[11] = system: J774.2; test: Antiinflammatory activity in LPS-stimulated mouse J774.2 cells assessed as reduction in TNF-alpha level at 1 to 5 ug/mL incubated for 12 hrs by ELISA analysis; conditions: dose 1-5 µg/ml, time 24.0 hrs, in the assay text read “24 hrs” for “12 hrs”; how it was run: as §3
[12] = system: J774.2; test: Antiinflammatory activity in LPS-stimulated mouse J774.2 cells assessed as reduction in TNF-alpha level at 1 to 2 ug/mL […] by ELISA analysis; conditions: dose 1-2 µg/ml; how it was run: as §3

Structure (SMILES)	Activity [1]	Activity [2]	Activity [3]	Activity [4]	Activity [5]	Activity [6]	Activity [7]	Activity [8]	Activity [9]	Activity [10]	Activity [11]	Activity [12]
NC1=C(n2c(-c3ccc(Br)cc3)cs/c2=N\C(=O)c2ccc(Cl)c([N+](=O)[O-])c2)C(=O)c2ccccc2C1=O	inactive	inactive	inactive	Active	inactive							
NC1=C(n2c(-c3ccc(F)cc3)cs/c2=N\C(=O)c2cccc([N+](=O)[O-])c2)C(=O)c2ccccc2C1=O	inactive	inactive	inactive		inactive							
NC1=C(n2c(-c3ccc(Br)cc3)cs/c2=N\C(=O)c2cccc([N+](=O)[O-])c2)C(=O)c2ccccc2C1=O	inactive	inactive	inactive		inactive	Active						
NC1=C(n2c(-c3ccc(Cl)cc3)cs/c2=N\C(=O)c2cccc([N+](=O)[O-])c2)C(=O)c2ccccc2C1=O	inactive	inactive	inactive		inactive		Active	Active				
NC1=C(n2c(-c3ccc(Cl)cc3)cs/c2=N\C(=O)c2ccc(Cl)c([N+](=O)[O-])c2)C(=O)c2ccccc2C1=O	inactive	inactive	inactive		inactive				Active	inactive		
NC1=C(n2c(-c3ccc(F)cc3)cs/c2=N\C(=O)c2ccc(Cl)c([N+](=O)[O-])c2)C(=O)c2ccccc2C1=O	inactive	inactive	inactive		inactive							
NC1=C(n2c(-c3ccc(Cl)cc3)cs/c2=N\C(=O)c2ccc([N+](=O)[O-])cc2)C(=O)c2ccccc2C1=O	inactive	inactive	inactive		inactive						Active	
NC1=C(n2c(-c3ccccc3)cs/c2=N\C(=O)c2ccc(Cl)c([N+](=O)[O-])c2)C(=O)c2ccccc2C1=O	inactive	inactive	inactive		inactive	Active						
NC1=C(n2c(-c3ccccc3)cs/c2=N\C(=O)c2cccc([N+](=O)[O-])c2)C(=O)c2ccccc2C1=O	inactive	inactive	inactive		inactive		Active					inactive
NC1=C(n2c(-c3ccccc3)cs/c2=N\C(=O)c2ccc([N+](=O)[O-])cc2)C(=O)c2ccccc2C1=O	inactive	inactive	inactive		inactive						inactive	
NC1=C(n2c(-c3ccc(Br)cc3)cs/c2=N\C(=O)c2ccc([N+](=O)[O-])cc2)C(=O)c2ccccc2C1=O	inactive	inactive	inactive		inactive						Active	
NC1=C(n2c(-c3ccc(F)cc3)cs/c2=N\C(=O)c2ccc([N+](=O)[O-])cc2)C(=O)c2ccccc2C1=O	inactive	inactive	inactive		inactive						Active	

— ChEMBL document CHEMBL5390270, “Synthesis, anti-inflammatory activity, inverse molecular docking, and acid dissociation constants of new naphthoquinone-thiazole hybrids” (Bioorg Med Chem, 2023)
